Values after ≈ are worked out from the molar mass of the structure shown.

The subject of assay [1] is Escherichia coli. In words: Effective dose at which 100% protection occurs in mice infected with Escherichia coli. The class given is functional. In short, it runs like this: (§1)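 Female NSA (CF-1) mice, 11–16 g, dosed sc with compound in pyrogen-free saline or water 24 h before ip injection of 0.5 mL E. coli N63 (~4×10^7 CFU/mL, from log-phase L broth culture). Subtherapeutic gentamicin given sc at 0.5, 4 and 24 h postinfection. Ten mice per group. Survival versus infected untreated controls. Minimum effective dose is the sc dose giving significant protection (p < 0.05). The 100%-protection dose is also reported.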

The subject of assay [2] is Escherichia coli. The assay can be described thus: Minimum subcutaneous effective dose required to protect mice from systemic Escherichia coli. Type of assay: functional. Conditions: sc, read-out: MED. In short, it runs like this: as §1
The test system of assay [3] is Escherichia coli. In words: In vitro antibacterial activity on sensitivity of Escherichia coli N63 to gentamicin at a concentration of 0 ug/mL. The class given is functional. In short, it runs like this: (§2)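 Checkerboard broth microdilution of E. coli N63, inoculated from overnight BHI agar growth, in Mueller-Hinton broth with serial 2-fold dilutions of aminoquinoline and gentamicin. Overnight at 37 °C. Growth read as turbidity at 600 nm, corrected with uninoculated drug-containing wells for insoluble compound. Gentamicin MIC determined at each fixed aminoquinoline concentration.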

In assay [4] the test system is Escherichia coli. The assay can be described thus: In vitro antibacterial activity on sensitivity of Escherichia coli N63 to gentamicin at a concentration of 1.56 ug/mL. Type of assay: functional. An outline of the steps: as §2
Assay [5] concerns Escherichia coli. The assay can be described thus: In vitro antibacterial activity on sensitivity of Escherichia coli N63 to gentamicin at a concentration of 100 ug/mL. Type of assay: functional. In short, it runs like this: as §2
Assay [6] has as its system Escherichia coli. The assay can be described thus: In vitro antibacterial activity on sensitivity of Escherichia coli N63 to gentamicin at a concentration of 12.5 ug/mL. The class given is functional. An outline of the steps: as §2
The test system of assay [7] is Escherichia coli. In words: In vitro antibacterial activity on sensitivity of Escherichia coli N63 to gentamicin at a concentration of 25 ug/mL. Type of assay: functional. In short, it runs like this: as §2
For assay [8], the system named is Escherichia coli. The assay can be described thus: In vitro antibacterial activity on sensitivity of Escherichia coli N63 to gentamicin at a concentration of 3.13 ug/mL. The class given is functional. In short, it runs like this: as §2
Assay [9] deals with Escherichia coli. The assay can be described thus: In vitro antibacterial activity on sensitivity of Escherichia coli N63 to gentamicin at a concentration of 50 ug/mL. The class given is functional. An outline of the steps:
as §2

For assay [10], the system named is Mus musculus. The assay can be described thus: Effect of interval between drug treatment and challenge on activity in the mouse protection assay 0 days prior to infection at 1.7 mg/Kg. The class given is functional. In short, it runs like this:
(§3)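 Female NSA (CF-1) mice, 11–16 g, given compound sc in pyrogen-free saline or water (suspensions homogenized) at 6, 3, 1 or 0 days before ip challenge with 0.5 mL E. coli N63 (~4×10^7 CFU/mL). Gentamicin sc at 0.5, 4 and 24 h postinfection. Ten mice per group. Percent protection = (dead in control − dead in treated) ÷ dead in control × 100.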

The subject of assay [11] is Mus musculus. The assay can be described thus: Effect of interval between drug treatment and challenge on activity in the mouse protection assay 1 days prior to infection at 1.7 mg/Kg. Type of assay: functional. In short, it runs like this:
as §3

The subject of assay [12] is Mus musculus. In words: Effect of interval between drug treatment and challenge on activity in the mouse protection assay 3 days prior to infection at 1.7 mg/Kg. Type of assay: functional. In short, it runs like this: as §3
The test system of assay [13] is Mus musculus. The assay can be described thus: Effect of interval between drug treatment and challenge on activity in the mouse protection assay 6 days prior to infection at 1.7 mg/Kg. The class given is functional. An outline of the steps:
as §3

The test system of assay [14] is Escherichia coli. In words: Compound was evaluated for efficacy in murine systemic Escherichia coli infection with subtherapeutic gentamycin treatment. Type of assay: functional. As to conditions: read-out: PD50. An outline of the steps: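 Female NSA (CF-1) mice (11–16 g) were given test compound in pyrogen-free saline or water, or as a homogenized saline suspension, 24 h before ip challenge with 0.5 mL E. coli N63 (serotype O18) at about 4×10^7 CFU/mL. Gentamicin 0.5 mg/kg was given sc at 0.5, 4 and 24 h postinfection. Endpoint was survival, with 10 mice per group. PD50 was derived by probit analysis of pooled experiments.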

The test system of assay [15] is Escherichia coli. The assay can be described thus: Compound was evaluated for efficacy in murine systemic Escherichia coli infection without subtherapeutic gentamycin treatment. Type of assay: functional. As to conditions: read-out: PD50. In short, it runs like this:
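Female NSA (CF-1) mice (11–16 g) were given test compound in pyrogen-free saline or water, or as a homogenized saline suspension, 24 h before ip challenge with 0.5 mL E. coli N63 (serotype O18) at about 4×10^7 CFU/mL. No gentamicin was given. Endpoint was survival, with 10 mice per group. PD50 was derived by probit analysis of pooled experiments.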

Assay [16] concerns Escherichia coli. The assay can be described thus: In vitro antibacterial activity on sensitivity of Escherichia coli N63 to gentamicin at a concentration of 6.25 ug/mL.
Assay [17] concerns Mus musculus. In words: Minimum subcutaneous effective dose required to protect mice from systemic Escherichia coli; ND=No dose response. The class given is functional, organism-based. In short, it runs like this:
as §1

Compound `Cc1cc(Nc2ccc(OCc3ccccc3)cc2)c2c(ccc3c[nH]nc32)n1` gave an ED100 in assay [1] of 6 mg/kg. Further, the minimal effective dose in assay [2] was found to be 2 mg/kg.

As to `COc1cccc(N(C)c2cc(C)nc3ccc4[nH]cnc4c23)c1`, the minimal effective dose in assay [2] is greater than 50 mg/kg.

A word on the MIC: it is the least concentration at which growth counts as inhibited. Higher therefore signals a less susceptible organism. For `Cc1cc(Nc2ccc(OCC3CCCCC3)cc2)c2c(ccc3[nH]cnc32)n1`, the MIC came out at 0.5 µg/mL (≈ 1.29 µM) in assay [3]; 0.25 µg/mL (≈ 0.647 µM) in [4]; 0.063 µg/mL (≈ 0.163 µM) in assay [5]; 0.125 µg/mL (≈ 0.323 µM) in assay [6]; 0.125 µg/mL (≈ 0.323 µM) in assay [7]; 0.25 µg/mL (≈ 0.647 µM) in assay [8]. The MIC is 0.063 µg/mL (≈ 0.163 µM) in [9] and 0.25 µg/mL (≈ 0.647 µM) in [16]. Besides, the ED100 in [1] amounted to 5 mg/kg. Moreover, the minimal effective dose in [2] is 1 mg/kg. The Protection in [10] worked out at 0%; in [11] it was 60%; in assay [12], 40%; in assay [13] it was 0%. The figures for the ED50 in assay [14] and in [15] were 0.5 mg/kg and 1.5 mg/kg, respectively.

In turn, `COc1cccc(Nc2cc(C)nc3ccc4[nH]cnc4c23)c1` registered an ED100 in [1] of 50 mg/kg. Moreover, the minimal effective dose in assay [2] stood at 6 mg/kg.

Take `COc1cccc(Nc2cc(C)nc3ccc4[nH]ncc4c23)c1`: the minimal effective dose in assay [2] was greater than 50 mg/kg.

As to `CCCCOc1ccc(Nc2cc(C)nc3ccccc23)cc1`, the minimal effective dose in assay [2] was greater than 50 mg/kg.

Consider `Cc1cc(Nc2ccc(OCc3ccccc3)cc2)c2c(ccc3[nH]ncc32)n1`, for which the MED result in assay [17] was “No dose response”.

Consider `CCCCOc1ccc(Nc2cc(C)nc3ccc4[nH]cnc4c23)cc1`, for which the ED100 in assay [1] was found to be 15 mg/kg. The minimal effective dose in assay [2] came to 5 mg/kg.

As for `O=C(Nc1ccc(OCC2CCCCC2)cc1)c1cccc2[nH]cnc12`, the minimal effective dose in [2] is greater than 50 mg/kg.

With `O=C(NC1CCCCC1)c1cccc2[nH]cnc12`, the minimal effective dose in assay [2] is greater than 50 mg/kg.

For `Cc1cc(Nc2ccc(OCc3ccccc3)cc2)c2ccccc2n1`, in assay [2], the minimal effective dose was greater than 50 mg/kg.

For `COc1cccc(Nc2cc(C)nc3ccc4c[nH]nc4c23)c1`, the MIC in assay [3], in [4], in assay [6], in assay [7], in assay [8] and in assay [9] was 0.25 µg/mL (≈ 0.821 µM) throughout. Besides, it took 0.25 µg/mL (≈ 0.821 µM) to inhibit growth in assay [16] (MIC). The ED100 in [1] turned out to be 17 mg/kg. Besides, the minimal effective dose in assay [2] worked out at 6 mg/kg. The Protection was found to be 0% in assay [10], 100% in [11] (in the assay text read “25 mg/Kg” for “1.7 mg/Kg”), 100% in [12] and 88% in [13]. Further, the ED50 in assay [14] worked out at 4.2 mg/kg; in assay [15], 9.8 mg/kg.

`COc1cccc(Nc2cc(C)nc(C)c2/C(C)=N/O)c1`: the minimal effective dose in assay [2] was greater than 100 mg/kg.

`CCCCc1ccc(Nc2cc(C)nc3ccc4[nH]cnc4c23)cc1` had an ED100 in assay [1] of 15 mg/kg. Also, in [2], the minimal effective dose was determined as 5 mg/kg.

`CCCCc1ccc(Nc2cc(C)nc3ccccc23)cc1`: the minimal effective dose in assay [2] was greater than 50 mg/kg.

Consider `N#Cc1ccc(NC(=O)c2cccc3[nH]cnc23)cc1`, for which the minimal effective dose in assay [2] was greater than 50 mg/kg.

On to `COc1cccc(Sc2cc(C)nc3ccc4[nH]cnc4c23)c1`, for which, in [2], the minimal effective dose is greater than 50 mg/kg.

The compound `Cc1cc(NC2CCCCC2)c2c(ccc3[nH]cnc32)n1` returned an ED100 in assay [1] of 6 mg/kg. For the same compound, the minimal effective dose in [2] amounted to 6 mg/kg.

As to `COc1cccc(Nc2cc(C)nc(C)c2C(C)O)c1` (stereo not drawn), the minimal effective dose in [2] is greater than 100 mg/kg.

With `COc1cccc(Nc2cc(C)nc3ccccc23)c1`, the minimal effective dose in [2] is greater than 50 mg/kg.

With `COc1cccc(NC(=O)c2cccc3[nH]cnc23)c1`, the minimal effective dose in assay [2] is greater than 50 mg/kg.

In turn, `Cc1cc(Nc2ccc(C#N)cc2)c2c(ccc3[nH]cnc32)n1` had an ED100 in [1] of 2 mg/kg. Further, the minimal effective dose in assay [2] came to 2 mg/kg.

In the case of `COc1cccc(Nc2cc(C)nc(C)c2C(C)=O)c1`, the minimal effective dose in [2] is greater than 100 mg/kg.
